Assay outcomes (PubChem)
GPR7 antagonist – human neuropeptides B/W receptor 1 antagonism | inhibition, % at 4.4 µM | GPR7-expressing cells, fluorescence antagonist assay | 290,000 compounds, 1.1% hits | P48145 | AID 1861; in the data active = inhibition above about 16%, passing the limit was not always enough;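 note: cells stimulated with the agonist NPW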
Target sequence (P48145 whole entry, looked up): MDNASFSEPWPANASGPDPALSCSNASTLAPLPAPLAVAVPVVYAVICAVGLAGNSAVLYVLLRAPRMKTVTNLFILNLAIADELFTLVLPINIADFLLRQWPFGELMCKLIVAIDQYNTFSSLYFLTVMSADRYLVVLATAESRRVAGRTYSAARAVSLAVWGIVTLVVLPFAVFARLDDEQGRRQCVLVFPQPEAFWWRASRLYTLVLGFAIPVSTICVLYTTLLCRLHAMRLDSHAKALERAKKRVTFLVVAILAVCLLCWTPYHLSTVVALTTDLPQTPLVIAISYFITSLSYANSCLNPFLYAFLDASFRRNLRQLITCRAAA
TAAR1 agonist – agonists of human TAAR1; Q96RJ0; CHO RD-HGA16 TAAR1, Fluo-8 calcium fluorescence; vehicle wells 0%, saturating PEA agonist 100%; activation, % at 3 µM; 360,000 compounds, 0.99% hits;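 active = activation above the mean activation of all test compounds in the run plus 3 SD, cut at about 38% in these data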
Target sequence (Q96RJ0 whole entry, looked up): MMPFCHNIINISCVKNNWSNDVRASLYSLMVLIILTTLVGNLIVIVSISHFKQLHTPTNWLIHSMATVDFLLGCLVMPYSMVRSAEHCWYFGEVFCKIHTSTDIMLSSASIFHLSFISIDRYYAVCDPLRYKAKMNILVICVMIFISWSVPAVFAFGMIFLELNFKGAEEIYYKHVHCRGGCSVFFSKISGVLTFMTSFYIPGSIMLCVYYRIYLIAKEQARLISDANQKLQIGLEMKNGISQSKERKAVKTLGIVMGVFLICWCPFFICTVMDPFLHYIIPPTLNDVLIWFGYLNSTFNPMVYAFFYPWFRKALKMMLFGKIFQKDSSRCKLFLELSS
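Assay system – CHO-derived RD-HGA16 cells with stable Gα16 and human TAAR1 · Compound dosing – one-point dosing at 3 µM (nominal) · Incubation – 17-24 h seeding, 75 min 37 °C dye, 30 min RT · Measured by – kinetic Fluo-8 calcium fluorescence · Control set – DMSO vehicle as 0%, PEA at EC100 as 100% · Repeats – single well for each compound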
OX1R antag-1 – blocks the human orexin 1 receptor; CHO/OX1R cells, Fluo-8 calcium fluorescence, orexin A; inhibition, % at 5 µM; 330,000 compounds, 0.43% hits;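 active = inhibition above its plate's threshold, mean inhibition of all tested compounds on the plate plus 3 SD, cut at about 37% in these data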
OX1R antag-2 – OX1R (human) antagonism; O43613; OX1R-expressing cells, FRET antagonist read-out; inhibition, % at 6.6 µM; 330,000 compounds, 1.8% hits; in the data active = inhibition mostly above about 38%, no sharp cut-off; inactive = mostly below about 40%
TAAR1 antag – human TAAR1 antagonism. Q96RJ0. CHO RD-HGA16 TAAR1, Fluo-8 calcium fluorescence, antagonist. AID 624466. 360,000 compounds, 1.5% hits. inhibition, % at 3 µM;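 active = inhibition above a per-plate cutoff, the mean inhibition of test compounds on that plate plus 3 SD, cut at about 49% in these data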
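Test system: RD-HGA16 CHO cells with stable hTAAR1 and Gα16 / Probe or stimulus: EC80 β-phenethylamine stimulus / Times: seeding 17-24 h prior, 75-min 37 °C, 30-min RT dye loading / Detection: Fluo-8 calcium-sensitive fluorescence / Read-out basis: % inhibition scaled between DMSO and EC80 PEA controls / Repeats: singlicate, one well per test compound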
CHO parental Ca – signal in parental CHO cells, OX1R antagonist counter-screen. 330,000 compounds, 0.63% hits. inhibition, % at 5.6 µM. parental CHO-K1, ATP-induced calcium, Fluo-8 fluorescence;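 active = inhibition above that plate's mean sample inhibition plus 3 SD, cut at about 26% in these data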
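Assay system: untransfected parental CHO cell line. Also added: ATP agonist challenge. Dosing: one dose, 5.6 µM nominal. Measured by: Fluo-8 fluorescence. Read-out: % inhibition. Benchmarks: ATP wells versus no-ATP DMSO wells. Repeats: no replicates.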
TAAR1 ag conf – human TAAR1 agonism, confirmed; shares compounds with TAAR1 agonist; CHO RD-HGA16 TAAR1, Fluo-8 calcium fluorescence; scaled: DMSO 0%, maximal phenethylamine 100%; activation, % at 3 µM; 2,400 compounds, 82% hits; AID 651783;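 active = activation above a cutoff set at the run's mean compound activation plus 3 SD, cut at about 39% in these data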
Ga16 nonsel ag – nonselective agonist in parental cells, TAAR1 agonist counter-screen. shares compounds with TAAR1 agonist. CHO-Ga16 parental, Fluo-8 calcium fluorescence; normalized to maximal ATP response, DMSO zero. activation, % at 3 µM. 2,400 compounds, 50% hits. AID 651787;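 active = activation above the run cutoff, the mean activation over all tested wells plus 3 SD, cut at about 12% in these data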
TAAR1 desens – TAAR1 response desensitization, agonist counter-screen; shares compounds with TAAR1 agonist; CHO RD-HGA16 hTAAR1, Fluo-8 calcium, beta-PEA response inhibition; inhibition, % at 3 µM; 2,400 compounds, 46% hits;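 active = inhibition above the run cutoff, the mean inhibition of all test compounds plus 3 SD, cut at about 49% in these data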;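 note: beta-PEA stimulus applied at its EC80; loss of beta-PEA calcium signal after compound pretreatment read as receptor desensitization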
Ga16 nonsel ant – nonselective Ga16 antagonist in TAAR1 agonist counter-screen; CHO-Ga16 ATP-induced calcium, Fluo-8 fluorescence; AID 651952; inhibition, % at 3 µM; shares compounds with TAAR1 agonist; 2,400 compounds, 39% hits;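 active = inhibition above the plate's mean compound inhibition plus 3 SD, computed per plate, cut at about 22% in these data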
Of the large screens only hits and unclear results are named; the others gave an inactive call (follow-up assays come after a bar, where shown). Rows were chosen to be rich in hits. Some 4.6% of all compounds tested hit in one or more screens of this group.

Nc1nonc1-n1nnc(C(=O)N/N=C/c2ccc3c(c2)OCO3)c1-c1ccccc1	TAAR1 agonist 75 | TAAR1 ag conf 45 | Ga16 nonsel ag 26 | TAAR1 desens inactive | Ga16 nonsel ant inactive
CCOC(=O)Cc1nnc(NC(=O)CSc2ccc(C)cc2)s1	TAAR1 agonist 69 | TAAR1 ag conf 58 | Ga16 nonsel ag 27 | TAAR1 desens inactive | Ga16 nonsel ant inactive
COc1ccc(S(=O)(=O)N2CCC(NC(=O)c3cccc(F)c3)CC2)cc1	none
CSCCC(NC(=O)c1ccccc1)C(=O)OCC(=O)N(C)CCC#N (centres undefined)	none
C/C=C/c1cccc(-c2nc(C(=O)N3CCOCC3)cc3c2[C@@H](CCO)N(C(=O)NC(C)C)C3)c1	none (no result: GPR7 antagonist, OX1R antag-1, OX1R antag-2, CHO parental Ca)
O=C(CCc1nc2ccccc2c(=O)[nH]1)Nc1cccc(S(=O)(=O)N2CCOCC2)c1	none (no result: GPR7 antagonist)
CCOC(=O)c1c(-c2ccc(C)o2)csc1NC(=O)CN1CCOCC1	none
NCCCCCc1nnc(SCc2ccc(Cl)c(Cl)c2)o1	TAAR1 agonist 50 | TAAR1 ag conf 62 | Ga16 nonsel ag inactive | TAAR1 desens inactive | Ga16 nonsel ant inactive
O=c1c2cnn(-c3ccc(F)cc3)c2ncn1Cc1ccccc1	TAAR1 agonist 43, TAAR1 antag 50 | TAAR1 ag conf inactive | Ga16 nonsel ag inactive | TAAR1 desens inactive | Ga16 nonsel ant inactive
Cc1ccc(C(=O)COC(=O)COc2ccc(C)c(C)c2)cc1	none (no result: OX1R antag-1, OX1R antag-2, CHO parental Ca)
O=C(Nc1ccc2nc3n(c(=O)c2c1)CCCC3)c1cncc(Br)c1	none (no result: GPR7 antagonist)
CCOc1cc(CNCCc2ccc(S(N)(=O)=O)cc2)ccc1OCc1ccc(Cl)cc1	GPR7 antagonist 51, TAAR1 agonist 69, OX1R antag-1 77, CHO parental Ca 61 | TAAR1 ag conf 85 | Ga16 nonsel ag 46 | TAAR1 desens 91 | Ga16 nonsel ant 72
Cc1nc(C(F)(F)F)ccc1C(=O)N1CCC1(C)C(=O)NS(=O)(=O)c1ccc2c(c1)CCO2 (centres undefined)	none (no result: GPR7 antagonist, OX1R antag-1, OX1R antag-2, CHO parental Ca)
CCN1C(=O)[C@H]2[C@@H](c3ccc(C)cc3)N3C(=O)N(c4cccc(Cl)c4)C(=O)[C@@]3(Cc3ccc(Cl)cc3)[C@H]2C1=O	none (no result: GPR7 antagonist)
COc1ccc(S(=O)(=O)NCc2ccccc2Cl)cc1OC	none
O=C(Nc1nccs1)[C@@H]1CCCN1S(=O)(=O)c1ccccc1F	none (no result: GPR7 antagonist, OX1R antag-1, OX1R antag-2, CHO parental Ca)
COc1ccc2c(OC)cc(=O)n(C)c2c1	TAAR1 agonist 68 | TAAR1 ag conf inactive | Ga16 nonsel ag inactive | TAAR1 desens inactive | Ga16 nonsel ant inactive
Cc1ccc(S(=O)(=O)N(CC(=O)N2CCCC2)C2CCCCC2)cc1	none
O=C(Nc1ccc(-c2nc3ccccc3o2)cc1)c1cc(-n2cnnc2)ccc1Cl	none
Nc1nc(Nc2ccc(Cl)cc2)nc2ccccc12	TAAR1 agonist 65, TAAR1 antag 72 | TAAR1 ag conf 84 | Ga16 nonsel ag inactive | TAAR1 desens 70 | Ga16 nonsel ant inactive
O=c1c2ccccc2nnn1Cc1nnc(-c2ccccc2Br)o1	TAAR1 agonist 67 | TAAR1 ag conf 115 | Ga16 nonsel ag 80 | TAAR1 desens inactive | Ga16 nonsel ant inactive
O=C(c1cccnc1)N1CCc2ccccc2C1	TAAR1 agonist 59 | TAAR1 ag conf 40 | Ga16 nonsel ag inactive | TAAR1 desens inactive | Ga16 nonsel ant inactive
NC(Cc1ccc(Cl)cc1)c1csc(Nc2ccc(-c3ccccc3)nn2)n1 (centres undefined)	TAAR1 agonist 63, TAAR1 antag 49 (no result: GPR7 antagonist, OX1R antag-1, OX1R antag-2, CHO parental Ca) | TAAR1 ag conf inactive | Ga16 nonsel ag 25 | TAAR1 desens inactive | Ga16 nonsel ant 40
COn1c2c(c3c4no[n+]([O-])c4ccc31)CCCC2	none
CC(=O)NC1=NC(=O)/C(=C/N2CCCCC2)S1	none
CCc1cnc(Nc2nc(C(N)Cc3ccc(Cl)cc3)cs2)nc1 (centres undefined)	TAAR1 agonist 51 (no result: GPR7 antagonist, OX1R antag-1, OX1R antag-2, CHO parental Ca) | TAAR1 ag conf 70 | Ga16 nonsel ag 32 | TAAR1 desens inactive | Ga16 nonsel ant 28
CCOc1ccc(C(=O)N2CCN(S(=O)(=O)c3ccc4c(c3)OCCO4)CC2)cc1OCC	none (no result: GPR7 antagonist, OX1R antag-1, OX1R antag-2, CHO parental Ca)
Cc1cccc(NC(=O)N2CCc3ccccc3C2)c1C	TAAR1 agonist 80, TAAR1 antag 52 (no result: OX1R antag-1, OX1R antag-2, CHO parental Ca) | TAAR1 ag conf 80 | Ga16 nonsel ag inactive | TAAR1 desens inactive | Ga16 nonsel ant inactive
NC(=O)C1CC(=O)N(c2ccc(OCc3c(Cl)cccc3Cl)cc2)C1 (centres undefined)	TAAR1 agonist 44 | TAAR1 ag conf inactive | Ga16 nonsel ag 15 | TAAR1 desens inactive | Ga16 nonsel ant inactive
Oc1ccc(/C=N/Nc2ccnc3cc(Cl)ccc23)cc1O	TAAR1 agonist 97, TAAR1 antag 65 | TAAR1 ag conf 106 | Ga16 nonsel ag inactive | TAAR1 desens 92 | Ga16 nonsel ant inactive
CCc1ccc(C2CC(c3ccco3)=NN2S(C)(=O)=O)cc1 (centres undefined)	none
O=c1cc(CSc2nnnn2-c2ccccc2)nc(Nc2ccc(F)cc2)[nH]1	TAAR1 agonist 66 | TAAR1 ag conf 97 | Ga16 nonsel ag inactive | TAAR1 desens 67 | Ga16 nonsel ant 26
O=C(CNCCc1ccccc1)N1CCc2ccccc2C1	TAAR1 agonist 81 | TAAR1 ag conf 99 | Ga16 nonsel ag inactive | TAAR1 desens 89 | Ga16 nonsel ant inactive
Cc1c(Cl)cccc1NC(=S)N1CCc2ccccc2C1	TAAR1 agonist 74 | TAAR1 ag conf 69 | Ga16 nonsel ag inactive | TAAR1 desens inactive | Ga16 nonsel ant inactive
